According to ChEMBL document CHEMBL4196238, “Synthesis and Antiviral Evaluation of Carbocyclic Nucleoside Analogs of Nucleoside Reverse Transcriptase Translocation Inhibitor MK-8591 (4'-Ethynyl-2-fluoro-2'-deoxyadenosine)” (J Med Chem, 2018):

How the values were obtained:
[1] = system: Human immunodeficiency virus 1; experiment: Antiviral activity against HIV1 infected in human PBMC incubated for 24 hrs in presence of 10% NHS by GFP based single cycle HIV replication assay; type: functional, organism-based; settings: Human immunodeficiency virus 1, PBMC
Method in brief: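 Human PBMCs infected with wild-type HIV-1 were tested in a single-cycle HIV replication assay containing 10% normal human serum (NHS), and IC50 values were determined.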

[2] = Cytotoxicity in human MT4 cells expressing GFP assessed as reduction in cell viability incubated for 48 hrs by cell-titer-Glo luminescent cell viability assay; type: cell-based
Method in brief: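 CC50 values were determined in the MT4 cell line under 10% NHS conditions.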

[3] = Clearance in Sprague-Dawley rat at 1 mg/kg, iv; type: ADME, organism-based; settings: in vivo
Method in brief: (§1)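 Male Sprague–Dawley rats were dosed intravenously at 1 mg/kg or orally at 2 mg/kg, and pharmacokinetic parameters were derived from plasma data for each route.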

[4] = Half life in Sprague-Dawley rat at 1 mg/kg, iv; type: ADME, organism-based; settings: in vivo; method in brief: as §1
[5] = AUC (0 to infinity) in Sprague-Dawley rat at 1 mg/kg, iv; type: ADME, organism-based; parameters: dose 1 mg/kg, time infinity, route intravenous; settings: in vivo; method in brief: as §1
[6] = Oral bioavailability in Sprague-Dawley rat at 2 mg/kg; type: ADME, organism-based; settings: in vivo; method in brief: as §1
[7] = AUC (0 to infinity) in Sprague-Dawley rat at 2 mg/kg, po; type: ADME, organism-based; parameters: dose 2 mg/kg, time infinity, route oral; settings: in vivo; method in brief: as §1
[8] = Half life in human CD4+ CEM cells at 0.1 to 10 uM by HPLC method; type: ADME, cell-based, CCRF-CEM
[9] = molecular target: Human immunodeficiency virus type 1 reverse transcriptase (Human immunodeficiency virus 1, UniProt Q72547); experiment: Inhibition of full-length wild-type HIV1 reverse transcriptase expressed in Escherichia coli BL21(DE3) pre-incubated for 30 mins before addition of template/primer substrate and measured after 90 mins
[10] = AUC (0 to infinity) in Sprague-Dawley rat at 5 mg/kg, po; type: ADME, organism-based; parameters: dose 5 mg/kg, time infinity, route oral; settings: in vivo
[11] = Oral bioavailability in Sprague-Dawley rat at 5 mg/kg; type: ADME, organism-based; settings: in vivo

IC50 [1]	SMILES	CC50 at 48 h [2]	IC50 [9]	also measured
24 nM	C#C[C@]1(CO)C[C@@H](n2cnc3c(=O)[nH]c(N)nc32)C[C@@H]1O	> 42000 nM		clearance [3]: 32.4 mL/min/kg; half-life [4]: 9.8 h; AUC(0-inf) [5]: 1.82 µM·h; bioavailability [6]: 91%; AUC(0-inf) [7]: 3.3 µM·h
> 2100 nM	C#C[C@@]1(CO)C[C@H](n2cnc3c(=O)[nH]c(N)nc32)C[C@H]1O	> 42000 nM		
	C#C[C@]1(COP(=O)(O)OP(=O)(O)OP(=O)(O)O)O[C@@H](n2cnc3c(N)nc(F)nc32)C[C@@H]1O			half-life at up to 10 µM [8]: > 120 h
> 2100 nM	N#CC1(CO)CC(n2cnc3c(N)nc(F)nc32)CC1O (racemic)	> 42000 nM		
	C#CC1(COP(=O)(O)OP(=O)(O)OP(=O)(O)O)CC(n2cc(C)c(=O)[nH]c2=O)CC1O (racemic)		114 nM	
> 2100 nM	Cc1cn(C2CC(O)C(C#N)(CO)C2)c(=O)[nH]c1=O (racemic)	> 42000 nM		
	C#CC1(COP(=O)(O)OP(=O)(O)OP(=O)(O)O)CC(n2cnc3c(N)nc(Cl)nc32)CC1O (racemic)		20200 nM	
1150 nM	N#CC1(CO)CC(n2cnc3c(=O)[nH]c(N)nc32)CC1O (racemic)	> 42000 nM		
33 nM	C#CC1(CO)CC(n2cnc3c(=O)[nH]c(N)nc32)CC1O (racemic)	> 42000 nM		
	Cc1cn(C2CC(O)C(C#N)(COP(=O)(O)OP(=O)(O)OP(=O)(O)O)C2)c(=O)[nH]c1=O (racemic)		523 nM	
	C#CC1(COP(=O)(O)OP(=O)(O)OP(=O)(O)O)CC(n2cnc3c(N)nc(F)nc32)CC1O (racemic)		3460 nM	
> 2100 nM	C#CC1(CO)CC(n2cc(C)c(=O)[nH]c2=O)CC1O (racemic)	> 42000 nM		
232 nM	C#CC1(CO)CC(n2cnc3c(N)nc(Cl)nc32)CC1O (racemic)	> 42000 nM		
201 nM	C#CC1(CO)CC(n2cnc3c(N)nc(F)nc32)CC1O (racemic)	> 42000 nM		
	N#CC1(COP(=O)(O)OP(=O)(O)OP(=O)(O)O)CC(n2cnc3c(=O)[nH]c(N)nc32)CC1O (racemic)		444 nM	
	C#CC1(COP(=O)(O)OP(=O)(O)OP(=O)(O)O)CC(n2cnc3c(=O)[nH]c(N)nc32)CC1O (racemic)		324 nM	
0.21 nM	C#C[C@]1(CO)O[C@@H](n2cnc3c(N)nc(F)nc32)C[C@@H]1O [ISLATRAVIR]	> 4200 nM		clearance [3]: 72 mL/min/kg; AUC(0-inf) [10]: 5 µM·h; half-life [4]: 0.7 h; AUC(0-inf) [5]: 0.78 µM·h; bioavailability [11]: > 100%
	Nc1ccn([C@@H]2CS[C@H](COP(=O)(O)OP(=O)(O)OP(=O)(O)O)O2)c(=O)n1 [LAMIVUDINE TRIPHOSPHATE]		15 nM	
171 nM	Nc1ccn([C@@H]2CS[C@H](CO)O2)c(=O)n1 [LAMIVUDINE]	> 42000 nM		

SMILES	IC50 [1]	CC50 at 48 h [2]	IC50 [9]	also measured
C#C[C@@]1(CO[P@@](=O)(N[C@@H](C)C(=O)OC(C)C)Oc2ccccc2)C[C@H](n2cnc3c(OCC)nc(N)nc32)C[C@H]1O	382 nM	> 4200 nM		
C#C[C@]1(CO[P@@](=O)(N[C@@H](C)C(=O)OC(C)C)Oc2ccccc2)C[C@@H](n2cnc3c(OCC)nc(N)nc32)C[C@@H]1O	3 nM	> 42000 nM		
